In experiment [1] the target is Botulinum neurotoxin type A (Clostridium botulinum (strain Hall / ATCC 3502 / NCTC 13319 / Type A)) (UniProt P0DPI1). Nature of the experiment: Inhibition of Clostridium botulinum Hall BoNT/A protease activity using Ac-SNKTRIDEANQRATKML-NH2 as substrate at 100 uM after 5 mins by RP-HPLC analysis. The essentials:
(§1)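 HPLC-based BoNT/A protease assay; single-point percent inhibition of protease activity at 100 or 20 μM compound.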

Experiment [2] has the same target. The experiment can be described thus: Inhibition of Clostridium botulinum Hall BoNT/A protease activity using Ac-SNKTRIDEANQRATKML-NH2 as substrate at 20 uM after 5 mins by RP-HPLC analysis. The procedure, abridged:
as §1

Experiment [3] has the same target. The experiment can be described thus: Inhibition of Clostridium botulinum Hall BoNT/A-mediated paralysis in CD1 mouse phrenic nerve hemidiaphragm assessed as time required to 50% loss of twitch tension at 20 uM measured upto 5 hrs (reference value: 62 mins).
Experiment [4] has the same target. Nature of the experiment: Inhibition of Clostridium botulinum Hall BoNT/A-mediated paralysis in CD1 mouse phrenic nerve hemidiaphragm assessed as time required to 50% loss of twitch tension at 2 uM measured upto 5 hrs (reference value: 62 mins).
Experiment [5] has as its target Botulinum neurotoxin type A (Clostridium botulinum (strain Hall / ATCC 3502 / NCTC 13319 / Type A), UniProt P0DPI1). Nature of the experiment: Inhibition of Clostridium botulinum Hall BoNT/A protease activity using Ac-SNKTRIDEANQRATKML-NH2 as substrate after 5 mins by RP-HPLC analysis. The essentials:
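HPLC-based BoNT/A protease assay; percent inhibition measured at nine compound concentrations, with IC50 derived by curve fitting.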

Chain of Botulinum neurotoxin type A (Clostridium botulinum (strain Hall / ATCC 3502 / NCTC 13319 / Type A)) (P0DPI1 2-448 limits assumed): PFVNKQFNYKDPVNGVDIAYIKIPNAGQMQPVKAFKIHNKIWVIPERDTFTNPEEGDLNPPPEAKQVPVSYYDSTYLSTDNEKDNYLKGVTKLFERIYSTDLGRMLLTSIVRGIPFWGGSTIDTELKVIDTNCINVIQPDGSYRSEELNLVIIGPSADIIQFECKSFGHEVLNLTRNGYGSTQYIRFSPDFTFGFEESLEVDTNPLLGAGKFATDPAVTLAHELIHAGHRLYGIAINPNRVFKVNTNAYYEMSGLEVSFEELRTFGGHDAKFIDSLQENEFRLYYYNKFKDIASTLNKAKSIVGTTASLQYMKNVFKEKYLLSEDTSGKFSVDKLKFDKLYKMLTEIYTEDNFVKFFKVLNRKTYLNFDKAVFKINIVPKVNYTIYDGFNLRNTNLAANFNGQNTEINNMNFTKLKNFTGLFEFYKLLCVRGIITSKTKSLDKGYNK
Chain of Botulinum neurotoxin type A (P0DPI1 2-448 limits assumed): as above

Take `CCC[C@H]1Cc2cc3c(-c4c(O)cc(O)c5c(O)c6c(cc45)C[C@H](CCC)OC6=O)c(O)cc(O)c3c(O)c2C(=O)O1`: the inhibition amounted to 96% in experiment [1] and 85% in experiment [2]. Moreover, the TIME in experiment [3] came to 3.28 h; in experiment [4], 3.15 h.

Regarding `CCOc1ccc(C(Nc2cccnc2)c2cc(Cl)c3cccnc3c2O)cc1` (racemic), the inhibition in experiment [1] was determined as 98%; in experiment [2] it was 96.2%. For the same molecule, the IC50 in experiment [5] amounted to 2.1 µM. For the same molecule, the TIME in experiment [3] and in experiment [4] was 5 h throughout.

As for `CCC[C@H]1Cc2cc3c(-c4c(O)cc(O)c5c(O)c6c(cc45)C[C@H](CCC)OC6=O)c(O)cc(O)c3c(O)c2C(=O)O1` (single isomer, unassigned; atropisomer), the figures for the inhibition in experiment [1] and in experiment [2] were 80.3% and 67%, respectively. The TIME was determined as 1.58 h in experiment [3] and 2.9 h in experiment [4].

For `CCC[C@H]1Cc2cc3c(-c4c(O)cc(O)c5c(O)c6c(cc45)C[C@H](CCC)OC6=O)c(O)cc(O)c3c(O)c2C(=O)O1` (single isomer, unassigned; atropisomer) [TALARODERXINE A], inhibition in experiment [5] was half-maximal at 10.1 µM (IC50).

Turning to `CC1CC(=O)c2c(cc3c(-c4c(O)cc(O)c5c(O)c6c(cc45)OC(C)CC6=O)c(O)cc(O)c3c2O)O1` (stereo not drawn) [CEPHALOCHROMIN], the inhibition in experiment [1] stood at 72%; in experiment [2], 45%. Further, the IC50 in experiment [5] is 29.2 µM. For the same molecule, the TIME in experiment [3] was 0.983 h.

Consider `C[C@H]1Oc2cc3c(-c4c(O)cc(O)c5c(O)c6c(cc45)O[C@H](C)[C@@H](C)C6=O)c(O)cc(O)c3c(O)c2C(=O)[C@@H]1C` [CHAETOCHROMIN A], for which the inhibition in experiment [1] was found to be 74%; in experiment [2] it was 55%. In experiment [5], this molecule had an IC50 of 24.6 µM. Moreover, the values for the TIME in experiment [3] and in experiment [4] were 3.13 h and 1.73 h, respectively.

As for `COC(=O)[C@]12Oc3ccc(-c4ccc5c(c4O)C(=O)C4=C(O)C[C@@H](C)[C@H](O)[C@@]4(C(=O)OC)O5)c(O)c3C(=O)C1=C(O)C[C@@H](C)[C@@H]2O` [SECALONIC ACID A], the inhibition is 64.5% in experiment [1] and 39.1% in experiment [2]. Moreover, in experiment [5], the IC50 came out at 28.6 µM. The TIME in experiment [3] amounted to 1.12 h.

In the case of `Cc1cc(O)c2c(c1)C(=O)c1c(c(O)cc(O)c1-c1c(O)cc(O)c3c1C(=O)c1cc(C)cc(O)c1C3=O)C2=O` [SKYRIN], the figures for the inhibition in experiment [1] and in experiment [2] were 74.3% and 40.3%, respectively. In experiment [5], this molecule had an IC50 of 31.5 µM. The TIME in experiment [3] was found to be 1.35 h; in experiment [4], 1.07 h.

`CCC[C@H]1Cc2cc3c(-c4c(O)cc(O)c5c(O)c6c(cc45)C[C@H](CCC)OC6=O)c(O)cc(O)c3c(O)c2C(=O)O1` [TALARODERXINE A] had an IC50 in experiment [5] of 3.7 µM.

The values above are taken from ChEMBL document CHEMBL2062470, “Fungal bis-Naphthopyrones as Inhibitors of Botulinum Neurotoxin Serotype A” (ACS Med Chem Lett, 2012).
